Results from ChEMBL document CHEMBL4038331 (J Med Chem, 2017).
pIC50: −log10 of the molar value. Active and inactive are the calls of the source. No cut-off for these calls is given here.

Columns and labels:
[1] = Antioxidant activity assessed as DPPH radical scavenging activity measured every minute for 45 mins; assay type: functional
In short: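 DPPH• ethanolic solution diluted to absorbance 0.72 ± 0.02 at 515 nm. Ethanolic test solutions (50–500 μM) were added in triplicate and read at 515 nm. Inhibition was taken against an ethanol blank (100% radical), and IC50 was read from dose–response curves.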

[2] = Antioxidant activity assessed as ABTS radical scavenging activity measured each minute for 15 mins by spectrophotometric analysis; assay type: functional
In short: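 ABTS•+ generated from 7 mM ABTS plus potassium persulfate, held 16 h dark at room temperature, then diluted in ethanol to absorbance 0.72 ± 0.02. Ethanolic test solutions (10–500 μM) were added to radical solution in triplicate. Inhibition was taken against an ethanol blank (100% radical), and IC50 was read from dose–response curves.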

[3] = Antioxidant activity assessed as GO radical scavenging activity measured for 30 mins in absence of light; assay type: functional
In short: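 Ethanolic GO• (5 mM stock) diluted to absorbance 1.00 ± 0.02 at 428 nm. Test solutions (5–75 μM in ethanol) were added in triplicate and read at 428 nm at room temperature. Inhibition was taken against an ethanol blank (100% radical).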

[4] = Redox potential of compound in Ag/AgCl-NaCl containing phosphate buffer at 0.1 mM at pH 7.4 by cyclic voltammetric analysis
In short: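 Voltammetry used a glassy carbon working electrode, Pt counter and Ag/AgCl reference. Compound was at 0.1 mM final (10 mM ethanolic stock) in pH 7.4 potassium phosphate electrolyte.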

[5] = Lipophilicity of compound in Ag/AgCl-NaCl containing PET membrane assessed as tranfer potential at pH 7; assay type: physicochemical
In short: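 Transfer across a liquid–liquid interface on a microporous PET membrane, with 1,6-dichlorohexane organic phase containing BTPPATPBCl. A gelled 2 mM BTPPACl + 2 mM NaCl reference was used, with 10 mM Tris-HCl pH 7.0 aqueous electrolyte.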

[6] = Iron chelating activity in ammonium acetate buffer assessed as inhibition of [Fe(ferrozine)3]2+ formation at 100 uM at pH 6.7 measured after 10 mins by spectrophotometric analysis
In short: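 Ferrozine assay in ammonium acetate buffer pH 6.7. Compound (100 μM) plus ammonium iron(II) sulfate (20 μM) for 10 min, read at 562 nm. Ferrozine was added, incubated 10 min at 37 °C, and re-read at 562 nm. The first reading was subtracted, with a DMSO blank and EDTA = 100%. Three experiments.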

[7] = tested on: Liver; experiment: Drug uptake in rat liver intra-mitochondria at 1 uM in presence of succinate/valinomycin by TPP+-based electrode assay; assay type: ADME, tissue-based
In short: (§1)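 TPP+-selective electrode with rat liver mitochondria (0.5 mg/mL) in 120 mM KCl, 10 mM HEPES pH 7.2, 1 mM EGTA at 37 °C with rotenone 1.5 μM. Five 1 μM additions calibrated the electrode, then succinate 10 mM was added, then valinomycin 0.2 μg/mL. The accumulation ratio assumed a matrix volume of ~0.5 μL/mg with a binding correction.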

[8] = tested on: Liver; experiment: Drug uptake in rat liver extra-mitochondria at 1 uM in presence of succinate/valinomycin by TPP+-based electrode assay; assay type: ADME, tissue-based; in short: as §1
[9] = tested on: Liver; experiment: Ratio of drug level in rat liver intra-mitochondria to extra-mitochondria at 1 uM in presence of succinate/valinomycin by TPP+-based electrode assay; assay type: ADME, tissue-based; in short: as §1
[10] = tested on: Liver; experiment: Antioxidant activity in rat liver mitochondria assessed as inhibition of ADP/FeSO4-induced lipid peroxidation at 5 uM preincubated for 5 mins followed by ADP/FeSO4 addition; assay type: functional
In short: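 Rat liver mitochondria (2 mg) in 100 mM KCl, 10 mM Tris-HCl pH 7.6, with glutamate/malate (5/2.5 mM) at 37 °C. After 5 min with compound (5 μM), peroxidation was started with ADP/0.1 mM FeSO4. The lag phase of O2 consumption was measured by Clark electrode and expressed as % of control. Six experiments.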

[11] = tested on: Liver; experiment: Induction of basal oxygen consumption under nonphosphorylative conditions in rat liver mitochondria after 5 mins in presence of glutamate/malate; assay type: functional
In short: (§2)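 Glutamate/malate (10/5 mM) or succinate (5 mM) was the substrate, with compound 2.5–10 μM for 5 min (state 2). ADP was added (125 nmol glutamate/malate; 75 nmol succinate), then oligomycin 2 μg/mL, then FCCP 1 μM. RCR and ADP/O were calculated. Seven experiments.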

[12] = tested on: Liver; experiment: Induction of ADP-stimulated respiration in rat liver mitochondria after 5 mins in presence of succinate; assay type: functional; in short: as §2
[13] = tested on: HepG2; experiment: Cytotoxicity against human HepG2 cells assessed as reduction in cell density at 0.5 to 100 uM after 48 hrs by SRB assay; assay type: cell-based; details: hepg2, 48 h
[14] = tested on: HepG2; experiment: Antioxidant activity in human HepG2 cells assessed as reduction in H2O2-induced cell toxicity at 100 uM preincubated for 1 hr followed by H2O2 addition for 48 hrs by SRB assay; assay type: functional, cell-based
In short: (§3)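 HepG2 cells, grown in high-glucose DMEM with 10% FBS at 37 °C and 5% CO2, seeded at 2 × 10^4 cells/500 μL. Cells were preincubated with compound, then given 250 μM FeSO4 or 250 μM H2O2. Cell mass was read by SRB (fixed, stained, OD 540 nm) as % of untreated control. Four independent experiments.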

[15] = tested on: HepG2; experiment: Antioxidant activity in human HepG2 cells assessed as reduction in FeSO4-induced cell toxicity at 100 uM preincubated for 1 hr followed by FeSO4 addition for 48 hrs by SRB assay; assay type: functional, cell-based; in short: as §3
[16] = tested on: HepG2; experiment: Cytotoxicity against human HepG2 cells assessed as chromatin condensation at 100 uM after 48 hrs Hoechst 33342-staining based epifluorescence microscopic analysis; assay type: cell-based; details: hepg2, 48 h
In short: (§4)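 HepG2 cells on coverslips (8 × 10^4 cells/2 mL) were treated 48 h. In the last 30 min, cells were stained with TMRM (100 nM) and Hoechst 33342 (1 μg/mL) in HBSS pH 7.4 at 37 °C in the dark. Live cells were imaged by fluorescence microscopy, four random fields per well, three experiments.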

[17] = tested on: HepG2; experiment: Cytotoxicity against human HepG2 cells assessed as mitochondrial depolarization at 100 uM after 48 hrs TMRM-staining based epifluorescence microscopic analysis; assay type: cell-based; details: hepg2, 48 h; in short: as §4
[18] = tested on: HepG2; experiment: Antioxidant activity in human HepG2 cells assessed as intracellular GSH content per ug of protein at 100 uM after 48 hrs by HPLC analysis (reference value: 17.81 nmol); assay type: functional
[19] = tested on: HepG2; experiment: Cytotoxicity against human HepG2 cells assessed as depletion of intracellular GSH content at 100 uM after 48 hrs by HPLC analysis; assay type: cell-based; details: hepg2, 48 h
In short: (§5)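 HepG2 cells (4 × 10^5 per 100 mm dish) were incubated 48 h, collected and stored at −80 °C in PBS. Reduced GSH was measured by reverse-phase HPLC with detection at 515 nm and expressed as nmol GSH/μg protein. Four experiments.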

[20] = tested on: Liver; experiment: Induction of basal respiration in rat liver mitochondria measured 5 mins after ADP phosphorylation in presence of glutamate/malate; assay type: functional; in short: as §2
[21] = tested on: Liver; experiment: Increase in oligomycin-inhibited respiration in rat liver mitochondria after 5 mins in presence of glutamate/malate; assay type: functional; in short: as §2
[22] = tested on: Liver; experiment: Increase in oligomycin-inhibited respiration in rat liver mitochondria after 5 mins in presence of succinate; assay type: functional; in short: as §2
[23] = tested on: Liver; experiment: Induction of basal respiration in rat liver mitochondria measured 5 mins after ADP phosphorylation in presence of succinate; assay type: functional; in short: as §2
[24] = tested on: Liver; experiment: Induction of basal oxygen consumption under nonphosphorylative conditions in rat liver mitochondria after 5 mins in presence of succinate; assay type: functional; in short: as §2
[25] = tested on: Liver; experiment: Induction of ADP-stimulated respiration in rat liver mitochondria after 5 mins in presence of glutamate/malate; assay type: functional; in short: as §2
[26] = tested on: Liver; experiment: Decrease in oxidative phosphorylation efficiency in rat liver mitochondria assessed as reduction in coupling between ATP systhesis and oxygen consumption after 5 mins in presence of glutamate/malate; assay type: functional; in short: as §2
[27] = tested on: Liver; experiment: Decrease in oxidative phosphorylation efficiency in rat liver mitochondria assessed as reduction in coupling between ATP systhesis and oxygen consumption after 5 mins in presence of succinate; assay type: functional; in short: as §2
[28] = tested on: Liver; experiment: Decrease in oxidative phosphorylation efficiency in rat liver mitochondria assessed as reduction in respiratory control ratio after 5 mins in presence of glutamate/malate; assay type: functional; in short: as §2
[29] = tested on: Liver; experiment: Induction of membrane hyperpolarization in rat liver mitochondria assessed as change in repolarization potential at 2.5 uM; assay type: functional
In short: (§6)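 Safranine (5 μM) fluorescence (ex 495/em 586 nm) at 25 °C. Rat liver mitochondria (0.5 mg/2 mL) were in 200 mM sucrose, 1 mM KH2PO4, 10 mM Tris pH 7.4, 10 μM EGTA with glutamate/malate or succinate, after 5 min with 2.5–10 μM. ADP 25 nmol depolarised, then FCCP 1 μM was added. A valinomycin calibration in K+-free medium was used, five experiments.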

[30] = tested on: Liver; experiment: Inhibition of ADP-induced membrane depolarization in succinate energized rat liver mitochondria at 5 uM preincubated for 5 mins followed by ADP addition measured by safranine-based spectrofluorometric analysis; assay type: functional, tissue-based; in short: as §6
[31] = Induction of mPTP in energized rat liver mitochondria at 2.5 to 10 uM after 5 mins in presence of succinate by spectrophotometric analysis
[32] = species: Rattus norvegicus; experiment: Inhibition of mPTP in energized rat liver mitochondria at 2.5 to 10 uM after 5 mins in presence of succinate by spectrophotometric analysis
[33] = tested on: HepG2; experiment: Antioxidant activity in human HepG2 cells assessed as intracellular GSH content per ug of protein at 2.5 uM after 48 hrs by HPLC analysis (reference value: 17.81 nmol); assay type: functional
[34] = tested on: HepG2; experiment: Cytotoxicity against human HepG2 cells assessed as reduction in cell density at >2.5 uM after 48 hrs by SRB assay; assay type: cell-based; details: hepg2, 48 h
[35] = tested on: HepG2; experiment: Antioxidant activity in human HepG2 cells assessed as reduction in H2O2-induced cell toxicity at 2.5 uM preincubated for 1 hr followed by H2O2 addition for 48 hrs by SRB assay; assay type: functional, cell-based; in short: as §3
[36] = tested on: HepG2; experiment: Antioxidant activity in human HepG2 cells assessed as reduction in FeSO4-induced cell toxicity at 2.5 uM preincubated for 1 hr followed by FeSO4 addition for 48 hrs by SRB assay; assay type: functional, cell-based; in short: as §3
[37] = tested on: HepG2; experiment: Cytotoxicity against human HepG2 cells assessed as chromatin condensation at 2.5 uM after 48 hrs Hoechst 33342-staining based epifluorescence microscopic analysis; assay type: cell-based; details: hepg2, 48 h; in short: as §4
[38] = tested on: HepG2; experiment: Cytotoxicity against human HepG2 cells assessed as mitochondrial depolarization at 2.5 uM after 48 hrs TMRM-staining based epifluorescence microscopic analysis; assay type: cell-based; details: hepg2, 48 h; in short: as §4
[39] = tested on: HepG2; experiment: Cytotoxicity against human HepG2 cells assessed as depletion of intracellular GSH content at 2.5 uM after 48 hrs by HPLC analysis; assay type: cell-based; details: hepg2, 48 h; in short: as §5

SMILES: CS(=O)(=O)[O-].O=C(/C=C/c1cc(O)c(O)c(O)c1)NCCCCCC[P+](c1ccccc1)(c1ccccc1)c1ccccc1
- pIC50 [1]: 4.72
- pIC50 [2]: 4.91
- pIC50 [3]: 5.51
- Activity [4]: 0.034 V
- Activity [5]: 0.498 V
- inhibition [6]: Active
- Drug uptake [7]: 2 mM
- Drug uptake [8]: 2.4 µM
- Ratio [9]: 2100
- inhibition [10]: Active
- Activity [11]: Dose-dependent effect
- Activity [12]: Dose-dependent effect
- Activity [13]: Non-Toxic
- inhibition [14]: Active
- inhibition [15]: Active
- Activity [16]: Non-Toxic
- Activity [17]: Non-Toxic
- Activity [18]: 26.94 nmol
- Activity [19]: Non-Toxic
- Activity [20]: Dose-dependent effect
- Activity [21]: Dose-dependent effect
- Activity [22]: Dose-dependent effect
- Activity [23]: Dose-dependent effect
- Activity [24]: Dose-dependent effect
- Activity [25]: Dose-dependent effect
- Activity [26]: Dose-dependent effect
- Activity [27]: Dose-dependent effect
- Activity [28]: Dose-dependent effect

SMILES: CS(=O)(=O)[O-].O=C(/C=C/c1ccc(O)c(O)c1)NCCCCCCCCCC[P+](c1ccccc1)(c1ccccc1)c1ccccc1
- pIC50 [1]: 4.59
- pIC50 [2]: 4.63
- pIC50 [3]: 5.57
- Activity [4]: 0.174 V
- Activity [5]: 0.291 V
- Drug uptake [7]: 4.7 mM
- Drug uptake [8]: 1.9 µM
- Ratio [9]: 2700
- inhibition [10]: Active
- Activity [11]: Dose-dependent effect
- Activity [12]: Dose-dependent effect
- Activity [29]: 10 mV
- inhibition [30]: Active
- Activity [31]: Non-Toxic
- inhibition [32]: Active
- Activity [33]: 20.85 nmol
- Activity [34]: Toxic
- inhibition [35]: Active
- inhibition [36]: Active
- Activity [37]: Non-Toxic
- Activity [38]: Non-Toxic
- Activity [39]: Non-Toxic
- Activity [20]: Dose-dependent effect
- Activity [21]: Dose-dependent effect
- Activity [22]: Dose-dependent effect
- Activity [23]: Dose-dependent effect
- Activity [24]: Dose-dependent effect
- Activity [25]: Dose-dependent effect
- Activity [26]: Dose-dependent effect
- Activity [27]: Dose-dependent effect
- Activity [28]: Dose-dependent effect
